Compound activity as filed in PubChem BioAssay.
DSG3 Ab inh – blocks pemphigus antibody binding to human desmoglein-3; DSG3-coupled beads, scFv-anti-DSG3-GFP binding, flow cytometry; active compounds read low; binding (percent of control), % at 10 µM; hit rate 0.48% among 310,000;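 active means binding more than 3 SD below its plate's average and above zero; inconclusive means below that plate limit but binding exactly zero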;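 further: hits lower antibody fragment binding to DSG3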
Target sequence (P32926 whole entry, looked up, the tested form may be a part): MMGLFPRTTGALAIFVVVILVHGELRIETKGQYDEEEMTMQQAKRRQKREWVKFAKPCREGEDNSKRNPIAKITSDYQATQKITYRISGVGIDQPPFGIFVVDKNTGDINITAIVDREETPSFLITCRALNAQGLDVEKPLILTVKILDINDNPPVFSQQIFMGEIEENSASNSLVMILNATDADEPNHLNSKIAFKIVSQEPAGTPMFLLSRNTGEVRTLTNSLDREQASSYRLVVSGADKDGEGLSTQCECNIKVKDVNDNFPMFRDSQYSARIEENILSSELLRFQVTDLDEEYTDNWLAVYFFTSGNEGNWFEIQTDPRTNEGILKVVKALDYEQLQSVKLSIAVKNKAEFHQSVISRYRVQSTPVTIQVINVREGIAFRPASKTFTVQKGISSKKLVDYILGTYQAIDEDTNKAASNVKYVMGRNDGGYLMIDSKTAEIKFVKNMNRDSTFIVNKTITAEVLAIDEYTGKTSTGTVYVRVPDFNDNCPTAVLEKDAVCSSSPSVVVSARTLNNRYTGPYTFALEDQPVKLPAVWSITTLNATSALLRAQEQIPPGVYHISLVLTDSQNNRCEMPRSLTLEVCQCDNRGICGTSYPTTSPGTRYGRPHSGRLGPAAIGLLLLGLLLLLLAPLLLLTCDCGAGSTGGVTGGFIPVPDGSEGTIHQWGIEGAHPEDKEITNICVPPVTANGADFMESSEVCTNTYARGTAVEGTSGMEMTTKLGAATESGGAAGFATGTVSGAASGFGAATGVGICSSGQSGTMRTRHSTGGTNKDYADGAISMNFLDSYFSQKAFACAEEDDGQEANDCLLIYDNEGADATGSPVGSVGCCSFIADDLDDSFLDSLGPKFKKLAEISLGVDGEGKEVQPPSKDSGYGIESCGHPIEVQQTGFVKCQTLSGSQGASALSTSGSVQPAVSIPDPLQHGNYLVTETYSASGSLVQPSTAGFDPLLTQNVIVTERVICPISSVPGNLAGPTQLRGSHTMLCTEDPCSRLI
H9c2 protect – modulators protecting cardiomyocytes from myocardial damage; H9c2 cardiomyocytes, H2O2 injury protection, ATPLite, 2 h; protection from H2O2 cell death, % at 20 µM; hit rate 0.63% among 360,000;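 active means compounds giving at least 50% protection of heart cells from peroxide-induced death in the single-dose screen, raw or plate-pattern-corrected value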;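 further: 0% = DMSO wells with peroxide and 100% = DMSO wells without peroxide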
Myeloid diff 2 – myeloid differentiation induction | ER-HoxA9 myeloid progenitors, lysozyme-GFP differentiation, flow cytometry | calls only at 10 µM | hit rate 1% among 360,000 | AID 624256;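 active means normalized GFP-positive differentiation at or above the plate's own cutoff, the solvent-only control mean plus 3 SD; inconclusive means no clear call, values can overlap the other calls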;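 further: cells exposed to compound for four days before flow analysis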
Granule exo inh – blocks lytic granule exocytosis; TALL-104 LAMP-1 surface exposure, flow cytometry; cells stimulated with thapsigargin and PMA; inhibition, % at 10 µM; hit rate 0.66% among 360,000; AID 651702;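 active means inhibition above about 55%, limit read from the data; inconclusive means no clear call, values can overlap the other calls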
SENP1 FRET inh – inhibitors of human SENP1 SUMO protease catalytic domain; Q9P0U3; recombinant SENP1 catalytic domain, CyPet-SUMO1-YPet FRET cleavage; inhibition, % at 10 µM; hit rate 0.21% among 360,000;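 active means inhibition at least 30% at 10 µM, raw YFP signal under a set limit, fluorescence ratio 0.5 to 1.5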;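 further: 0% = enzyme with DMSO and 100% = no enzyme wells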
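Test system: hSENP1 catalytic domain, recombinant; Amount: 20 pM final SENP1 enzyme; Medium: Tris pH 8 buffer plus EDTA, NaCl, BME, BSA, NP40, catalase; Schedule: 50 min enzyme reaction, room temperature, light-protected; Technique: FRET fluorescence in CFP and YFP emission channels; Controls: no-enzyme wells low, DMSO-plus-enzyme wells high control.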
HNF4A DNA FP – change in binding of human HNF4 alpha to DNA; activity change, % at 10 µM; HNF4a-FITC DNA binding, fluorescence polarization, 1 h; hit rate 0.3% among 360,000; P41235; in the data active means activity change above about 30%, passing the limit was not always enough
Exocytosis CP01 – blocks lytic granule exocytosis | shares compounds with Granule exo inh | TALL-104 cells, LAMP-1 externalization, flow cytometry; stimulated with PMA plus thapsigargin | inhibition, % at 10 µM | hit rate 11% among 1,500; in the data active means inhibition above about 60%;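 further: 0% = stimulated vehicle wells and 100% = unstimulated wells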
* = called active by the depositor; i = inactive; ? = inconclusive; · = no result given. Only some compounds are listed: those with a hit (about 3% of all), similar ones and a draw of the others.

SMILES	DSG3 Ab inh	H9c2 protect	Myeloid diff 2	Granule exo inh	SENP1 FRET inh	HNF4A DNA FP	Exocytosis CP01
CCOC(=O)N1CCC(n2c(SCC(=O)N3CCCC3)nc3ccccc3c2=O)CC1	97.2	6.4	i	-2.5	0.5	1.1	·
COc1cc(/C=C/C(=O)OCC(=O)Nc2cc(C)c(C)cc2[N+](=O)[O-])ccc1O	95.8	-4.6	i	-5.2	3.5	3.7	·
O=C(NCc1cccc2ccsc12)c1cccs1	105.6	1.9	i	6.7	2.0	1.8	·
O=C1CC/C=C\C[C@@H](CC(=O)N(CCO)Cc2ccccc2)C(=O)N[C@H](Cc2ccccc2)CO1	98.9	4.3	i	80.9*	0.5	2.4	-14.7
CCN(CC)CCn1c(=N)n(CC(=O)c2ccc(Br)s2)c2ccccc21	95.9	-3.5	i	79.4*	-4.3	2.3	-0.3
COc1cccc(O)c1CN1CCC(C(=O)Nc2ccc(-c3cccc(C)c3)cc2)CC1	114.0	-18.6	i	66.2*	0.3	2.5	13.9
Cc1cccc(C)c1-n1nnnc1C(c1ccccc1)N1CCN(C/C=C/c2ccccc2)CC1 (centres undefined)	·	-6.1	i	10.7	1.1	-1.3	·
O=C(Cc1cccs1)Nc1nc(-c2ccc(F)cc2F)cs1	100.9	-18.2	i	63.6*	1.3	-2.6	-6.5
CC(=O)CCc1oc2ccc(C)cc2c1-c1ccc(C)o1	117.1	-18.1	i	91.3*	-5.2	2.3	-10.7
COc1cc(C(=S)N2CCN(C(c3ccccc3)c3ccccc3)CC2)cc(OC)c1O	112.8	0.9	i	-8.3	-0.9	-0.3	·
Cc1cc(C(=O)COC(=O)C2=COCCO2)c(C)n1-c1ccccc1	93.3	-17.1	i	-16.5	-3.1	-1.0	·
Cc1ccc(S(=O)(=O)N2CCN(C(=O)COC(=O)c3ccc(Cl)nc3)CC2)c(C)c1	85.1	-1.3	i	-2.0	1.2	0.2	·
Clc1ccc(CN2CCc3c([nH]c4ccccc34)C2)cc1Cl	93.3	-10.9	i	58.0*	-10.0	2.9	-4.1
CCCOc1cccc(C(=O)Nc2cccc3ncccc23)c1	112.7	-0.6	i	-8.0	1.1	1.4	·
CCCn1c(N)c(N(CCOC)C(=O)/C=C/c2cccc(Cl)c2)c(=O)[nH]c1=O	103.6	3.3	i	0.5	1.1	-1.6	·
COc1ccc(NC(=O)c2ccc(S(=O)(=O)N3CC(C)CC(C)C3)cc2)cc1S(N)(=O)=O (centres undefined)	91.0	0.0	i	4.6	1.3	-5.7	·
COc1ccc(CN2CCN(CCCCOc3ccc(Cl)cc3)CC2)c(OC)c1OC	97.2	-21.1	i	76.1*	2.6	3.3	-10.0
COc1cccc(CN2CCN(C(=O)c3ccco3)CC2)c1	106.2	6.2	i	87.0*	1.8	0.4	-9.7
O=C(OCC(=O)N1CCCC1)c1ccc(S(=O)(=O)N2CCOCC2)cc1	98.9	8.3	i	-2.3	1.6	4.3	·
CCOc1ccccc1CNC(=O)CCn1ccc2cc(S(=O)(=O)N3CCCCC3)ccc21	109.9	-1.9	i	62.1*	-0.6	1.7	-3.3
CCc1cccc2c(C(=O)C(NCCOC)c3ccccc3)c[nH]c12 (centres undefined)	100.5	-5.8	i	65.8*	3.9	1.7	-9.7
CC(C)c1nc(SCC(=O)N2CCN(c3ccccc3)CC2)c2c(=O)n(C)c(=O)n(C)c2n1	101.6	1.5	?	4.7	0.1	2.6	·
CN(C)c1ccc(C(C(=O)NCC2CCCO2)N(C(=O)c2snc(C(N)=O)c2N)c2ccc3c(c2)OCO3)cc1 (centres undefined)	93.8	33.1	i	71.8*	0.0	-1.6	-6.3
Cc1cc(C)c(NC(=O)C2CCCN(S(=O)(=O)c3c(C)noc3/C=C/N(C)C)C2)c(C)c1 (centres undefined)	99.1	-2.2	i	-3.5	0.8	0.7	·
CC(=O)NC(c1cccs1)c1cc(Cl)c2ccccc2c1O (centres undefined)	108.0	0.7	i	72.6*	-1.4	-0.7	-12.4
SMILES	DSG3 Ab inh	H9c2 protect	Myeloid diff 2	Granule exo inh	SENP1 FRET inh	HNF4A DNA FP	Exocytosis CP01
COc1c2ccoc2c(OC[C@@H](O)C(C)(C)O)c2oc(=O)ccc12	105.2	1.7	i	63.3*	-20.2	-3.7	-5.1
c1ccc(-c2nc(C3CCCCC3)c3ccccc3n2)cc1	111.9	-5.5	i	-4.9	0.8	-1.1	·
O=C(/C=C/Sc1ccc(C(F)(F)F)cn1)c1ccccc1	99.3	-8.6	i	64.0*	1.1	0.6	-3.0
CCC(=O)Nc1nonc1-c1nc2ccccc2n1CCC(C)C	105.4	-0.9	i	62.8*	-0.7	-0.9	-5.7
NC(=O)Cn1c(=O)n(CCCC(=O)NC2CCN(Cc3ccccc3)CC2)c(=O)c2ccccc21	109.6	3.4	i	-1.0	0.5	-1.6	·
Cc1ccc2c(CN(C)Cc3ccc(OC(F)F)cc3)cc(=O)oc2c1C	117.3	-17.6	i	83.5*	-2.0	12.0	-12.3
O=C1C(=O)N(C/C=C/c2ccccc2)c2ccccc21	102.2	-7.2	?	61.7*	3.6	-0.9	-1.5
CCOc1ccc(NC(=O)Cn2c(=O)n(CCCC(=O)NC3CCN(Cc4ccccc4)CC3)c(=O)c3ccccc32)cc1	100.2	2.9	i	60.8*	-0.3	1.5	-10.0
CC(C(=O)c1ccc(Br)cc1)[n+]1cccc(NC(=O)c2ccccc2)c1 (centres undefined)	95.4	-0.5	i	-1.1	1.3	2.5	·
Cc1cn([C@H](C(=O)NCCCCCCCCCCC(=O)N2CCN(C(=O)OC(C)(C)C)CC2)[C@@H](C)O)nn1	101.1	-0.6	i	0.0	-1.0	1.5	·
CC12CCC(=O)N1C(C(=O)Nc1nc3ccccc3s1)CS2 (centres undefined)	107.4	-2.8	i	-3.1	-0.5	-1.7	·
CCOc1cc(CNCCc2ccc(S(N)(=O)=O)cc2)ccc1OCc1ccc(Cl)cc1	113.6	-33.4	i	103.0*	1.9	-0.8	94.4*
C[C@H](c1ccccc1)N1C[C@H](COCc2ccccc2)Oc2cc(N3CC[C@H](N(C)C)C3)ccc2S1(=O)=O	·	·	i	67.6*	-0.3	1.9	28.6
CCCn1nc2cc(C(=O)NCCCCc3ccccc3)ccc2c1OCC	102.5	0.1	i	87.0*	-1.4	0.6	-12.6
COc1ccc(-c2oc3ncnc(NCCCN4CCOCC4)c3c2-c2ccc(OC)cc2)cc1	104.8	-7.8	i	63.3*	-5.9	1.0	30.1
O=C(NCCN1C(=O)S/C(=C\c2ccc(F)cc2)C1=O)C1CCN(S(=O)(=O)c2cccs2)CC1	115.3	-24.2	i	-0.9	1.0	1.0	·
COc1ccc(Br)cc1CNC(=O)C1CCCN(S(=O)(=O)N2CC(C)CC(C)C2)C1 (centres undefined)	104.7	-2.4	i	69.9*	-0.3	-2.3	-4.7
CC(C)c1cc(C(=O)OCC(=O)NC2CCS(=O)(=O)C2)c(O)c(C(C)C)c1 (centres undefined)	103.4	2.3	i	1.7	1.9	-1.1	·
O=C1NC[C@H](CCCCN2CCN(CCC3CCCCC3)C(=O)C2=O)N(CCc2ccccc2)C1=O	·	·	i	-3.5	1.5	-1.3	·
